# This is a sample that favours compounds with a hit; in the whole collection about 3.1% have one here.
# rRNA inh HTS – reduced GFP signal of wild-type E. coli, primary screen, bacterial rRNA inhibitor project, GFP/RFP fluorescence, OD600, single point; E. coli WT GFP vs humanized-ribosome RFP mutants, 24 h; hits give low values; DMSO median 0, no signal -100; GFP signal change (wild-type ribosome), % (no concentration beside the values); 350,000 tested, 1.6% active; AID 720706, 2013;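 active = significant combined selectivity score with lowered wild-type GFP, culture density cut under 30%, mutant RFP and density less affected; inactive = any of these conditions unmet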
# E-sel inducer – E-selectin induction in HUVECs, primary screen, imaging, HUVEC, immunofluorescence imaging, single point; P16581; normalized: neutral wells 0, TNF-alpha wells 100; activation, % at 7.58 µM; 260,000 tested, 0.37% active;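 active = mean E-selectin-positive cell signal at least 10% of the positive control, reached in at least 60% of replicates, without over 20% cell loss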
#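 Test system: HUVEC | Signal: Immunofluorescence imaging | Read-out: Percent E-selectin-positive cells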
# Cneo AK release – Cryptococcus neoformans cell lysis inducers, primary screen, AK release luminescence, single concentration; C. neoformans lysis, adenylate kinase release luminescence, 4 h; normalised: neutral wells 0, clomiphene wells 100; lysis activity, % at 15 µM; 360,000 tested, 0.2% active;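 active = mean lysis activity across replicates of at least 80%, whatever share of replicates individually reach that level; inactive = mean lysis activity below 80%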
#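 Material – Cryptococcus neoformans yeast cells · Quantity – 5 × 10^6 yeast cells/mL · Buffer or medium – YPD medium · Compound – single dose · Timing – 4 h static compound exposure, 37 °C, read 1 h post-reagent · Signal – adenylate kinase release luminescence · Read-out basis – lysis from increased AK signal · Benchmarks – Clomiphene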
# miR122 inh – miR-122 Renilla sensor signal increase in Huh7, primary screen, miR-122 inhibitor project, cell-based, single point, plate reader | activation (reporter increase), % at 12.5 µM | 340,000 tested, 0.3% active | Huh7 miR-122 Renilla luciferase sensor, 48 h; neutral wells = 0, positive control = 100;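 active = mean replicate activation score at least 90 and every replicate individually at or above 90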;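 note: higher luciferase means less miR-122 activity so hits act as miR-122 inhibitors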
# DENV2 CPE – inhibitors of DENV2 cytopathic effect, primary screen, cell-based, plate reader, single concentration; AID 651640, 2012; CPE inhibition, % at 9.99 µM; DENV2-infected cells, cytopathic effect rescue; 350,000 tested, 1.7% active; in the data active = CPE inhibition above about 20%, passing the limit was not always enough; tested in BHK-21 cells
# Hits are given with their value; i = inactive; ? = inconclusive; nt = no result given; ! = not active in a repeat.
SMILES,rRNA inh HTS,E-sel inducer,Cneo AK release,miR122 inh,DENV2 CPE
Cc1ccc(S(=O)(=O)N(C)C[C@@H]2Oc3c(NS(=O)(=O)c4cn(C)cn4)cccc3C(=O)N([C@@H](C)CO)C[C@@H]2C)cc1,i,i,nt,i,nt
O=C([C@@H]1[C@@H](CO)[C@@H]2Cn3c(cccc3=O)[C@H]1N2Cc1cccc(Cl)c1)N1CCCCC1,i,i,i,i,i
O=C(CCc1ccc(O)c(O)c1)NNC(=S)Nc1ccc(Br)cc1Cl,-24,nt,i,i,i
COc1ccc2c(c1)[C@H]1[C@H](CO2)[C@H](c2ccccc2)[C@]2(C)C(=O)Nc3ccc(Cl)cc3C(=O)N12,i,i,i,i,33
C[C@@H]1CN([C@@H](C)CO)C(=O)c2cccc(NS(=O)(=O)c3cccs3)c2O[C@@H]1CN(C)C(=O)Nc1cccc2ccccc12,i,i,i,i,43
CCc1cc(=O)oc2cc(OCC(=O)NC3CC(C)(C)NC(C)(C)C3)ccc12,i,nt,i,i,36
C[C@@H]1CN([C@@H](C)CO)C(=O)c2cccc(NS(=O)(=O)c3ccc(F)cc3)c2O[C@@H]1CN(C)Cc1ccc(Oc2ccccc2)cc1,i,i,nt,i,nt
C[C@H]1CN([C@@H](C)CO)C(=O)Cc2cc(NC(=O)Cc3ccccc3)ccc2O[C@@H]1CN(C)Cc1ccc(C(=O)Nc2ccccc2N)cc1,i,i,nt,nt,i
CN1C(=O)c2cc(NC(=O)c3cccc(F)c3)ccc2OC[C@H]2O[C@@H](CC(=O)NCC3CC3)CC[C@H]21,i,i,nt,nt,21
C[C@@H]1CCCCO[C@@H](CN(C)C(=O)c2ccccc2)[C@@H](C)CN([C@H](C)CO)C(=O)c2cc(NC(=O)CCC(F)(F)F)ccc2O1,i,i,i,i,93
C[C@@H]1CN([C@@H](C)CO)C(=O)c2cc(NC(=O)C3CCCCC3)ccc2O[C@@H](C)CCCCO[C@@H]1CN(C)C(=O)c1ccncc1,i,i,i,i,i
CC(C)N(C[C@H]1N[C@@H](CO)[C@H]1c1ccccc1)C(=O)c1ccccc1,nt,nt,i,i,i
Cc1ccc(S(=O)(=O)N(C)C[C@H]2OCCCC[C@H](C)Oc3ccc(NS(C)(=O)=O)cc3C(=O)N([C@H](C)CO)C[C@@H]2C)cc1,i,i,i,i,i
O=C(Nc1ccc(F)cc1)c1cccnc1N1CCCCC1,i,nt,nt,i,nt
CCCC#Cc1ccc2c(c1)O[C@@H](CN(C)C)[C@@H](C)CN([C@@H](C)CO)S2(=O)=O,i,i,101,i,i
Cc1noc(C)c1NC(=O)Nc1cccc2c1O[C@H](CN(C)C(=O)Nc1ccc(C(F)(F)F)cc1)[C@H](C)CN([C@@H](C)CO)C2=O,i,i,i,i,nt
O=C(C[C@H]1CC[C@@H](NC(=O)Nc2ccc3c(c2)OCO3)[C@@H](CO)O1)NCc1ccc2c(c1)OCO2,i,i,i,nt,20
COc1cccc(S(=O)(=O)Nc2ccc3c(c2)C(=O)N(C)[C@H]2CC[C@H](CC(=O)Nc4ccc(C(C)C)cc4)O[C@@H]2CO3)c1,i,i,i,i,i
COc1cc2[nH]c(=S)nc(NCCc3ccc(C)cc3)c2cc1OC,-26,nt,nt,nt,i
COC(=O)C[C@@H]1CC[C@H]2[C@@H](COc3ccc(NC(=O)c4cccc(Cl)c4)cc3C(=O)N2C)O1,i,i,i,nt,i
CCCC#Cc1cnc2c(c1)C(=O)N([C@@H](C)CO)C[C@@H](C)[C@H](CN(C)C(=O)c1cccnc1)O2,i,i,i,i,i
CCCOc1ccc(C(=O)NC(=S)N2CCN(c3cc4c(cc3F)c(=O)c(C(=O)O)cn4CC)CC2)cc1,i,i,i,i,52.5
Cc1cccc(OCC(O)Cn2ccnc2C)c1 (stereo not drawn),i,nt,i,i,i
O=c1[nH]cnc2c1sc(=S)n2-c1ccccc1,nt,nt,i,i,nt
CC(C)CC#Cc1ccc2c(c1)O[C@@H](CN(C)Cc1cccnc1)[C@@H](C)CN([C@@H](C)CO)S2(=O)=O,i,i,i,i,i
SMILES,rRNA inh HTS,E-sel inducer,Cneo AK release,miR122 inh,DENV2 CPE
CO[C@H]1CN(C)C(=O)c2cc(NC(C)=O)ccc2OC[C@H](C)N(C(=O)c2cnccn2)C[C@@H]1C,i,i,i,nt,i
C[C@H]1CN([C@@H](C)CO)C(=O)c2cccc(NS(=O)(=O)c3cccs3)c2O[C@@H]1CN(C)C(=O)Nc1cccc2ccccc12,i,i,i,i,?
CCO[C@H]1OC(C(=O)N2CCOCC2)=C[C@@H](c2cn(C(C)=O)c3ccccc23)[C@@H]1CCCO,i,i,i,i,27!
O=C(CSc1nc(CCC2CCCC2)nc2ccccc12)NCc1ccc2c(c1)OCO2,i,i,115.4,i,i
COc1ccccc1CN(C)CC(=O)Nc1ccc(Cl)cc1C(F)(F)F,-34,i,nt,i,i
COc1cc(C2CC(=O)Oc3c(C(CCN4CCCC(C)C4)c4ccc(N(C)C)cc4)c(OC)cc(OC)c32)cc(OC)c1OC (stereo not drawn),i,i,i,i,51
O=C(CCNC(=O)c1ccco1)Nc1ccc(Cl)cc1F,i,i,i,i,28
